# According to PubChem BioAssay AID588745 (Vanderbilt Specialized Chemistry Center, 2011):
# A number with no mark means an inactive call.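 Rule for the calls: active = compounds whose response rose with dose, given a half-maximal potency and peak effect versus acetylcholine; inactive = the rest.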
# Target: Muscarinic acetylcholine receptor M3 (Homo sapiens) (UniProt P20309)
# Experiment: M3 positive allosteric modulation, counter-screen, dose response, counter-screen, human, CHO cells, calcium fluorescence (AID 588745)
# Settings: CHO hM3 cells, Fluo-4 calcium fluorescence, PAM mode; series mostly up to 30 µM; % ACh max response: at the top concentration
# Method in brief: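 Test system: Human M3 CHO cells | Also added: ACh EC20 followed by ACh EC80 | Incubation: Compound 144 s before EC20 ACh, EC80 ACh 86 s later, 37 °C | Signal: Intracellular calcium fluorescence with Fluo-4 AM dye | Controls: 1 mM ACh maximal response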
row,Compound,% ACh max response
1,Cc1nc2sc(C(=O)NCCc3ccncc3)c(N)c2c(C)c1Cl,28.6
2,Cc1nc2sc(C(=O)NCc3nccs3)c(N)c2c(C)c1Cl,29.5
3,Cc1nc2sc(C(=O)NCc3cccc(F)c3F)c(N)c2c(C)c1Cl,8.6
4,Cc1nc2sc(C(=O)NCc3ccc4c(c3)OCO4)c(N)c2c(C)c1Cl,15.9 [at 36.8 µM]
5,Cc1nc2sc(C(=O)NCc3ccncn3)c(N)c2c(C)c1Cl,15.1
6,Cc1nc2sc(C(=O)NCc3ccncc3)c(N)c2c(C)c1Cl,7.68 [at 45.3 µM]
7,Cc1nc2sc(C(=O)NC3CC3)c(N)c2c(C)c1Cl,18.7
8,Cc1nc2sc(C(=O)NCc3cccnc3)c(N)c2c(C)c1Cl,14.8 [at 45.3 µM]
9,Cc1nc2sc(C(=O)NCc3ccccc3)c(N)c2c(C)c1Cl,13.2 [at 37.4 µM]
